Assay results from different studies.
Organism: Leishmania donovani
Observed: parasite growth

SMILES	method	cells	time	notes	IC50
COc1cc(NC(C)CCCNCCNCCNCCCC(C)Nc2cc(OC)cc3cccnc23)c2ncccc2c1.Cl.Cl (centres unmarked)	resazurin	–	–	promastigote	2.99 µg/mL
O=[N+]([O-])c1c(CS(=O)(=O)c2ccccc2)nc2c(Br)cc(Br)cn12	MTT	–	72 h	promastigote	1800 nM
C[C@@H]1[C@H](O)[C@@H](C)/C=C/C=C/C=C/C=C/C=C/C=C/C=C/[C@H](O[C@@H]2O[C@H](C)[C@@H](O)[C@H](N)[C@@H]2O)C[C@@H]2O[C@](O)(C[C@@H](O)C[C@@H](O)[C@H](O)CC[C@@H](O)C[C@@H](O)CC(=O)O[C@H]1C)C[C@H](O)[C@H]2C(=O)O	resazurin	–	72 h	promastigote	0.57 µg/mL
Cc1cc(NC(=O)Nc2ccc3c(c2)OC(F)(F)O3)cc(C(F)(F)F)n1	–	–	–	intracellular, amastigote	860 nM
COc1cc(NC(C)CCCN)c2ncccc2c1 (centres unmarked)	resazurin	–	–	promastigote	19.9 µg/mL
CCCCCCCCCCCCCCCCOP(=O)([O-])OCC[N+](C)(C)C	–	–	–	promastigote	4230 nM
Fc1cccc(Nc2nc(-c3ccccn3)nc3ccccc23)c1	–	THP-1	–	intracellular, amastigote	1400 nM
C[C@@H]1[C@H](O)[C@@H](C)/C=C/C=C/C=C/C=C/C=C/C=C/C=C/[C@H](O[C@@H]2O[C@H](C)[C@@H](O)[C@H](N)[C@@H]2O)C[C@@H]2O[C@](O)(C[C@@H](O)C[C@@H](O)[C@H](O)CC[C@@H](O)C[C@@H](O)CC(=O)O[C@H]1C)C[C@H](O)[C@H]2C(=O)O	resazurin	–	–	promastigote	0.19 µg/mL
N=C(N)c1ccc(OCCCCCOc2ccc(C(=N)N)cc2)cc1	resazurin	–	48 h	promastigote	1 µg/mL
C[C@@H]1[C@H](O)[C@@H](C)/C=C/C=C/C=C/C=C/C=C/C=C/C=C/[C@H](O[C@@H]2O[C@H](C)[C@@H](O)[C@H](N)[C@@H]2O)C[C@@H]2O[C@](O)(C[C@@H](O)C[C@@H](O)[C@H](O)CC[C@@H](O)C[C@@H](O)CC(=O)O[C@H]1C)C[C@H](O)[C@H]2C(=O)O	–	THP-1	5 days	intracellular, amastigote	400 nM
N=C(N)c1ccc(OCCCCCOc2ccc(C(=N)N)cc2)cc1	–	–	–	promastigote	651 nM
c1ccc(-c2nc(N3CCCC3)c3ccccc3n2)nc1	imaging	THP-1	–	intracellular, amastigote	1300 nM
CCCCCCCCCCCCCCCCOP(=O)([O-])OCC[N+](C)(C)C	–	–	–	intracellular, amastigote	1830 nM
c1ccc(CN2CCN(c3nc(-c4ccccn4)nc4ccccc34)CC2)cc1	–	THP-1	–	intracellular, amastigote	4200 nM
CCC/C=C/c1cc2c(C=O)c(O)c(CC=C(C)C)cc2o1	resazurin	–	48 h	promastigote	6.2 µg/mL
c1ccc(CNc2nc(-c3ccccn3)nc3ccccc23)cc1	–	THP-1	–	intracellular, amastigote	2170 nM
N=C(N)c1ccc(OCCCCCOc2ccc(C(=N)N)cc2)cc1	resazurin	–	72 h	promastigote	1.65 µg/mL
